Data reported in ChEMBL document CHEMBL5712907, “Inhibition of super enhancer downregulates the expression of KLF5 in basal-like breast cancers” (Int J Biol Sci, 2018).
Active and inactive are the calls of the source. No cut-off for these calls is given here.

Legend:
HCC1937 [1] = assay: Effect on FGFPB suppression in human HCC1937 cells at 50 to 200 nM for 24 hrs by immunoblotting analysis; type: functional, cell-based; details: dose 50-200 nM
HCC1806 [2] = assay: Effect on FGFPB suppression in human HCC1806 cells at 50 to 200 nM for 24 hrs by immunoblotting analysis; type: functional, cell-based; details: dose 50-200 nM
HCC1937 [3] = assay: Cytotoxicity against human HCC1937 cells assessed as reduction in cell viability at 10 to 10000 nM for 72 hrs by SRB assay; type: functional, cell-based; details: dose 10-10000 nM
Method in brief: (§1)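 HCC1806 or HCC1937 cells grown in RPMI-1640 with 10 % FBS at 37 °C, 5 % CO2, then exposed to graded compound concentrations for 72 h. Viability read by sulforhodamine B staining, absorbance at 560 nm. Experimental triplicates, SD shown.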

HCC1937 [4] = assay: Effect on c-MYC suppression in human HCC1937 cells at 50 to 200 nM for 24 hrs by immunoblotting analysis; type: functional, cell-based; details: dose 50-200 nM
Method in brief: (§2)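 Cells in RPMI-1640/10 % FBS treated with compound for 24 h, lysed with protease inhibitor cocktail, and protein quantified. Equal protein run on SDS-PAGE and blotted to PVDF. Blocked in 5 % milk in PBS-0.2 % Tween-20, probed for KLF5, c-MYC and FGF2, with GAPDH as loading control. HRP secondary antibody, ECL detection.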

HCC1806 [5] = assay: Cytotoxicity against human HCC1806 cells assessed as reduction in cell viability at 10 to 10000 nM for 72 hrs by SRB assay; type: functional, cell-based; details: dose 10-10000 nM; method in brief: as §1
HCC1937 [6] = assay: Effect on KLF5 suppression in human HCC1937 cells at 50 to 200 nM for 24 hrs by immunoblotting analysis; type: functional, cell-based; details: dose 50-200 nM; method in brief: as §2
HCC1806 [7] = assay: Effect on KLF5 suppression in human HCC1806 cells at 50 to 200 nM for 24 hrs by immunoblotting analysis; type: functional, cell-based; details: dose 50-200 nM; method in brief: as §2
HCC1806 [8] = assay: Effect on c-MYC suppression in human HCC1806 cells at 50 to 200 nM for 24 hrs by immunoblotting analysis; type: functional, cell-based; details: dose 50-200 nM; method in brief: as §2
HCC1806 [9] = assay: Effect on human HCC1806 cells assessed as reduction in KLF5 mRNA at 1 uM for 12 to 24 hrs by qPCR analysis; type: functional, cell-based; details: time 12-24 hrs
Method in brief: (§3)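 HCC1806 or HCC1937 cells treated with 1 μM for 12 h or 24 h; KLF5 mRNA quantified by qPCR; experimental triplicates, SD, t-test.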

HCC1937 [10] = assay: Downregulation of FGFBP in human HCC1937 cells treated at 1 to 3 uM for 24 hrs by immunoblotting analysis; type: functional, cell-based; details: dose 1-3 µM
Method in brief: (§4)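 HCC1806 or HCC1937 cells (RPMI-1640, 10% FBS, 37 °C, 5% CO2) treated 24 h; lysed with protease inhibitors, protein assayed, equal amounts run on SDS-PAGE, blotted to PVDF, blocked in 5% milk/PBS-0.2% Tween-20, probed for KLF5, FGFBP, p21, c-MYC and GAPDH loading control; HRP secondary, ECL detection.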

HCC1806 [11] = assay: Upregulation of p21 in human HCC1806 cells treated at 1 to 3 uM for 24 hrs by immunoblotting analysis; type: functional, cell-based; details: dose 1-3 µM; method in brief: as §4
HCC1806 [12] = assay: Downregulation of KLF5 in human HCC1806 cells treated at 1 uM by immunoblotting analysis; type: functional, cell-based; details: time 12-72 hrs, TDE = time-dependent effect
Method in brief: (§5)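 Time course: HCC1806 or HCC1937 cells exposed to 1 μM for the indicated times, pellets collected at each time point and lysed with protease inhibitors; equal protein immunoblotted after SDS-PAGE/PVDF transfer for KLF5, GAPDH loading control, ECL detection.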

HCC1806 [13] = assay: Induction of cell cycle arrest in human HCC1806 cells assessed as decrease in accumulation of cells at S phase at 0.3 to 1 uM for 24 hrs by flow cytometric analysis; type: functional, cell-based; details: dose 0.3-1 µM
Method in brief: (§6)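 HCC1806 or HCC1937 cells seeded, cultured overnight, treated 24 h; fixed in 70% ethanol, RNase A 40 µg/ml, propidium iodide 10 µg/ml; flow cytometry with G1, S and G2/M percentages; experimental triplicates, SD.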

HCC1806 [14] = assay: Inhibition of cell growth in human HCC1806 cells infected with pCDH-3 Flag tagged KLF5 assessed as ectopic KLF5 expression at 100 to 10000 nM for 72 hrs by SRB assay; type: functional, cell-based; details: dose 100-10000 nM
Method in brief: (§7)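 HCC1806 or HCC1937 cells infected with pCDH-3×Flag-KLF5 or empty pCDH vector lentivirus, plated in 96-well format and treated 72 h; inhibition rate by sulforhodamine B staining read at 560 nm; experimental triplicates, SD.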

HCC1806 [15] = assay: Induction of cell cycle arrest in human HCC1806 cells assessed as increase in accumulation of cells at G1 phase at 0.3 to 1 uM for 24 hrs by flow cytometric analysis; type: functional, cell-based; details: dose 0.3-1 µM; method in brief: as §6
HCC1937 [16] = assay: Upregulation of p21 in human HCC1937 cells treated at 1 to 3 uM for 24 hrs by immunoblotting analysis; type: functional, cell-based; details: dose 1-3 µM; method in brief: as §4
HCC1937 [17] = assay: Effect on human HCC1937 cells assessed as reduction in KLF5 mRNA at 1 uM for 12 to 24 hrs by qPCR analysis; type: functional, cell-based; details: time 12-24 hrs; method in brief: as §3
HCC1937 [18] = assay: Inhibition of cell growth in human HCC1937 cells infected with pCDH-3 Flag tagged KLF5 assessed as ectopic KLF5 expression at 100 to 10000 nM for 72 hrs by SRB assay; type: functional, cell-based; details: dose 100-10000 nM; method in brief: as §7
HCC1937 [19] = assay: Induction of cell cycle arrest in human HCC1937 cells assessed as increase in accumulation of cells at G1 phase at 0.3 to 1 uM for 24 hrs by flow cytometric analysis; type: functional, cell-based; details: dose 0.3-1 µM; method in brief: as §6
HCC1937 [20] = assay: Downregulation of KLF5 in human HCC1937 cells treated at 1 uM by immunoblotting analysis; type: functional, cell-based; details: time 12-72 hrs, TDE = time-dependent effect; method in brief: as §5
HCC1937 [21] = assay: Induction of cell cycle arrest in human HCC1937 cells assessed as decrease in accumulation of cells at S phase at 0.3 to 1 uM for 24 hrs by flow cytometric analysis; type: functional, cell-based; details: dose 0.3-1 µM; method in brief: as §6
HCC1806 [22] = assay: Downregulation of FGFBP in human HCC1806 cells treated at 1 to 3 uM for 24 hrs by immunoblotting analysis; type: functional, cell-based; details: dose 1-3 µM; method in brief: as §4
HCC1806 [23] = assay: Induction of cell cycle arrest in human HCC1806 cells assessed as increase in accumulation of cells at G1 phase at 0.1 to 0.3 uM for 24 hrs by flow cytometric analysis; type: functional, cell-based; details: dose 0.1-0.3 µM
Method in brief: (§8)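 Seeded cells were cultured overnight, then treated with compound for 24 h. Fixed in 70 % ethanol, treated with 40 µg/ml RNase A and stained with 10 µg/ml propidium iodide. Analysed by flow cytometry for G1, S and G2/M fractions. Experimental triplicates, SD shown.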

HCC1806 [24] = assay: Inhibition of DNA synthesis in human HCC1806 cell at 0.1 to 0.3 uM measured for 24 hrs by Edu incorporation assay; type: functional, cell-based; details: dose 0.1-0.3 µM
Method in brief: (§9)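 After 24 h treatment at different concentrations, cells were EdU-labelled with the Click-iT imaging kit, fixed and DNA-stained. Fluorescence micrographs were taken and five random fields counted per sample. Result given as % EdU-positive (EdU-positive/total cells). Experimental triplicates, SD shown.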

HCC1937 [25] = assay: Potency index, ratio of test compound to (S)-tert-butyl 2-(4-(4-chlorophenyl)-2,3,9-trimethyl-6H-thieno[3,2-f] [1,2,4]triazolo[4,3-a] [1,4]diazepin-6-yl)acetate for effect on human HCC1937 cells assessed as reduction in KLF5 level at 0.1 to 3 uM for 24 hrs; type: functional; details: dose 0.1-3 µM
HCC1937 [26] = assay: Induction of cell cycle arrest in human HCC1937 cells assessed as increase in accumulation of cells at G1 phase at 0.3 uM for 24 hrs by flow cytometric analysis; type: functional, cell-based; method in brief: as §8
HCC1937 [27] = assay: Potency index, ratio of test compound to (S)-tert-butyl 2-(4-(4-chlorophenyl)-2,3,9-trimethyl-6H-thieno[3,2-f] [1,2,4]triazolo[4,3-a] [1,4]diazepin-6-yl)acetate for effect on human HCC1937 cells assessed as reduction in c-MYC level at 0.1 to 3 uM for 24 hrs; type: functional; details: dose 0.1-3 µM
HCC1806 [28] = assay: Inhibition of cell growth in human HCC1806 cells infected with pCDH-3 Flag tagged KLF5 assessed as ectopic KLF5 expression at 0.01 to 10000 nM for 72 hrs by SRB assay; type: functional, cell-based; details: dose 0.01-10000 nM
Method in brief: (§10)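 Cells infected with pCDH-3×Flag-KLF5 lentivirus, or vector control lentivirus, were plated and treated for 72 h. Inhibition rate measured by SRB assay. Experimental triplicates, SD shown.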

HCC1937 [29] = assay: Induction of cell cycle arrest in human HCC1937 cells assessed as increase in accumulation of cells at G1 phase at 0.1 to 0.3 uM for 24 hrs by flow cytometric analysis; type: functional, cell-based; details: dose 0.1-0.3 µM; method in brief: as §8
HCC1937 [30] = assay: Inhibition of cell growth in human HCC1937 cells infected with pCDH-3 Flag tagged KLF5 assessed as ectopic KLF5 expression at 0.01 to 10000 nM for 72 hrs by SRB assay; type: functional, cell-based; details: dose 0.01-10000 nM; method in brief: as §10
HCC1806 [31] = assay: Potency index, ratio of test compound to (S)-tert-butyl 2-(4-(4-chlorophenyl)-2,3,9-trimethyl-6H-thieno[3,2-f] [1,2,4]triazolo[4,3-a] [1,4]diazepin-6-yl)acetate for effect on human HCC1806 cells assessed as reduction in KLF5 level at 0.1 to 3 uM for 24 hrs; type: functional; details: dose 0.1-3 µM
HCC1806 [32] = assay: Potency index, ratio of test compound to (S)-tert-butyl 2-(4-(4-chlorophenyl)-2,3,9-trimethyl-6H-thieno[3,2-f] [1,2,4]triazolo[4,3-a] [1,4]diazepin-6-yl)acetate for effect on human HCC1806 cells assessed as reduction in c-MYC level at 0.1 to 3 uM for 24 hrs; type: functional; details: dose 0.1-3 µM
HCC1806 [33] = assay: Induction of cell cycle arrest in human HCC1806 cells assessed as increase in accumulation of cells at G1 phase at 0.3 uM for 24 hrs by flow cytometric analysis; type: functional, cell-based; method in brief: as §8
HCC1937 [34] = assay: Inhibition of DNA synthesis in human HCC1937 cell at 0.1 to 0.3 uM measured for 24 hrs by Edu incorporation assay; type: functional, cell-based; details: dose 0.1-0.3 µM; method in brief: as §9

Structure (SMILES): CN(C)C/C=C/C(=O)Nc1ccc(C(=O)Nc2cccc(Nc3ncc(Cl)c(-c4c[nH]c5ccccc45)n3)c2)cc1
- Activity (HCC1937 [1]): Active
- Activity (HCC1806 [2]): Active
- Activity (HCC1937 [3]): Active
- Activity (HCC1937 [4]): Active
- Activity (HCC1806 [5]): Active
- Activity (HCC1937 [6]): Active
- Activity (HCC1806 [7]): Active
- Activity (HCC1806 [8]): Active

Structure (SMILES): Cc1sc2c(c1C)C(c1ccc(Cl)cc1)=N[C@@H](CC(=O)OC(C)(C)C)c1nnc(C)n1-2
- Activity (HCC1806 [9]): Active
- Activity (HCC1937 [10]): Active
- Activity (HCC1806 [11]): Active
- Activity (HCC1806 [12]): Tde
- Activity (HCC1806 [13]): Active
- inhibition (HCC1806 [14]): Active
- Activity (HCC1806 [15]): Active
- Activity (HCC1937 [16]): Active
- Activity (HCC1937 [17]): Active
- inhibition (HCC1937 [18]): Active
- Activity (HCC1937 [19]): Active
- Activity (HCC1937 [20]): Tde
- Activity (HCC1937 [21]): Active
- Activity (HCC1806 [22]): Active

Structure (SMILES): Cc1nnn(C)c1-c1cnc2c3c4cnn(C)c4ccc3n([C@H](c3ccccc3)C3CCOCC3)c2c1
- Activity (HCC1806 [23]): Active
- inhibition (HCC1806 [24]): Active
- Ratio (HCC1937 [25]): ~10
- Activity (HCC1937 [26]): Active
- Activity (HCC1937 [3]): Active
- Ratio (HCC1937 [27]): ~10
- inhibition (HCC1806 [28]): Active
- Activity (HCC1806 [5]): Active
- Activity (HCC1937 [29]): Active
- inhibition (HCC1937 [30]): Active
- Ratio (HCC1806 [31]): ~10
- Ratio (HCC1806 [32]): ~10
- Activity (HCC1806 [33]): Active
- inhibition (HCC1937 [34]): Active
